Reference: ChEMBL document CHEMBL3751743, “Synthesis and anti-cancer screening of novel heterocyclic-(2H)-1,2,3-triazoles as potential anti-cancer agents” (Medchemcomm, 2015)

Test: Cytotoxicity against human Hs578T cells assessed as reduction of cell viability after 48 hrs by calcein-AM-based fluorescence analysis
Format: functional
Settings: Hs-578T
How it was run: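 Cells seeded at 3,000 per well in DMEM with 10% FBS and left overnight at 37 °C. A range of compound concentrations or vehicle was then added for 48 h. Cells were washed with DPBS pH 7.4 and loaded with 2 μM calcein-AM for 30 min at 25 °C. Fluorescence read at ex 490/em 520 nm; viability is given relative to untreated control (100%). Mean ± s.d.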

Structure (SMILES)	GI50 [nM]
COc1cc(-c2n[nH]nc2-c2cc3ccccc3o2)cc(OC)c1OC	20
COc1cc(OC)cc(-c2n[nH]nc2-c2cc3ccccc3s2)c1	65
